Columns and labels:
[1] = test system: Mus musculus; experiment: Toxicity in BDF1 mouse allografted with mouse L1210 cells assessed as change in body weight at 60 mg/kg administered qd for 6 days (reference value: 13.6%); assay type: organism-based; set-up: dose 60 mg/kg; settings: in vivo, 144 h
In short: (§1)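 Ascitic tumors were transplanted from a donor mouse bearing a 7-day tumor. Daily doses were given for six consecutive days. Percentage body-weight change from onset to termination of therapy served as the index of drug toxicity.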

[2] = test system: Mus musculus; experiment: Effect on DNA synthesis in tumor of CD-1 mouse allografted with mouse S180A cells assessed as [3H]-thymidine incorporation at 80 mg/kg, ip pretreated for 6 hrs followed by radiotracer-addition measured after 1 hr relative to control; assay type: functional; settings: route intraperitoneal
In short: (§2)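 Mice bearing 6-day Sarcoma 180 ascites implants received a single ip dose of 80 mg/kg. At the stated pretreatment time they were given ip tracer: 200 μg thymidine-3H, 200 μg uridine-3H or 125 μg DL-leucine-14C. After 1 h of incorporation, specific radioactivity of DNA, RNA or protein was read as % of control incorporation.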

[3] = test system: Mus musculus; experiment: Toxicity in C3H mouse allografted with mouse Hepa129 cells assessed as change in body weight at 60 mg/kg administered qd for 6 days (reference value: 13.5%); assay type: organism-based; set-up: dose 60 mg/kg; settings: in vivo, 144 h; in short: as §1
[4] = test system: Mus musculus; experiment: Effect on DNA synthesis in tumor of CD-1 mouse allografted with mouse S180A cells assessed as [3H]-thymidine incorporation at 80 mg/kg, ip pretreated for 3 hrs followed by radiotracer-addition measured after 1 hr relative to control; assay type: functional; settings: route intraperitoneal; in short: as §2
[5] = test system: Ehrlich; experiment: Antineoplastic activity against mouse EAC cells allografted in CD-1 mouse assessed as average survival at 40 mg/kg administered qd for 6 days (reference value: 14.4 +/- 1.2 days); assay type: functional
In short: (§3)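 Ascitic tumours were transplanted from an appropriate donor mouse carrying a 7-day tumour growth. Drug was given at 10–60 mg/kg/day for six consecutive days. Sensitivity was judged by prolongation of survival time relative to untreated tumour-bearing controls. Mice were weighed throughout, and percentage weight change from onset to end of therapy indicated toxicity.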

[6] = Antineoplastic activity against mouse S180A cells allografted in CD-1 mouse assessed as mouse survival at 40 mg/kg administered qd for 6 days measured for 50 days relative to control; assay type: functional; in short: as §3
[7] = test system: L1210; experiment: Antineoplastic activity against mouse L1210 cells allografted in BDF1 mouse assessed as average survival at 20 mg/kg administered qd for 6 days (reference value: 8.2 +/- 0.4 days); assay type: functional; in short: as §3
[8] = test system: Mus musculus; experiment: Effect on protein synthesis in tumor of CD-1 mouse allografted with mouse S180A cells assessed as [14C]-leucine incorporation at 80 mg/kg, ip pretreated for 1 hr followed by radiotracer-addition measured after 1 hr relative to control; assay type: functional; settings: route intraperitoneal
In short: (§4)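 Sarcoma 180 ascites cells implanted 6 days earlier. Mice received a single ip dose of 10–80 mg/kg, then 1 h later an ip tracer: 200 μg thymidine-3H, 200 μg uridine-3H or 125 μg DL-leucine-14C. Tracer was incorporated for 1 h. Specific activity of tumor-cell DNA, RNA or protein is expressed as % of untreated controls. Values are means of 4-16 mice, each analyzed separately.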

[9] = test system: Mus musculus; experiment: Effect on DNA synthesis in tumor of CD-1 mouse allografted with mouse S180A cells assessed as [3H]-thymidine incorporation at 10 mg/kg, ip pretreated for 1 hr followed by radiotracer-addition measured after 1 hr relative to control; assay type: functional; settings: route intraperitoneal; in short: as §4
[10] = Antineoplastic activity against mouse Hepa129 cells allografted in C3H mouse assessed as average survival at 20 mg/kg administered qd for 6 days (reference value: 18 +/- 0.6 days); assay type: functional; in short: as §3
[11] = test system: Mus musculus; experiment: Effect on protein synthesis in tumor of CD-1 mouse allografted with mouse S180A cells assessed as [14C]-leucine incorporation at 20 mg/kg, ip pretreated for 1 hr followed by radiotracer-addition measured after 1 hr relative to control; assay type: functional; settings: route intraperitoneal; in short: as §4
[12] = Antineoplastic activity against mouse S180A cells allografted in CD-1 mouse assessed as mouse survival at 20 mg/kg administered qd for 6 days measured for 50 days relative to control; assay type: functional; in short: as §3
[13] = Antineoplastic activity against mouse Hepa129 cells allografted in C3H mouse assessed as average survival at 40 mg/kg administered qd for 6 days (reference value: 18 +/- 0.6 days); assay type: functional; in short: as §3
[14] = test system: Mus musculus; experiment: Effect on protein synthesis in tumor of CD-1 mouse allografted with mouse S180A cells assessed as [14C]-leucine incorporation at 80 mg/kg, ip pretreated for 6 hrs followed by radiotracer-addition measured after 1 hr relative to control; assay type: functional; settings: route intraperitoneal; in short: as §2
[15] = Antineoplastic activity against mouse Hepa129 cells allografted in C3H mouse assessed as mouse survival at 60 mg/kg administered qd for 6 days measured for 50 days relative to control; assay type: functional; in short: as §3
[16] = Antineoplastic activity against mouse Hepa129 cells allografted in C3H mouse assessed as average survival at 60 mg/kg administered qd for 6 days (reference value: 18 +/- 0.6 days); assay type: functional; in short: as §3
[17] = test system: L1210; experiment: Antineoplastic activity against mouse L1210 cells allografted in BDF1 mouse assessed as average survival at 40 mg/kg administered qd for 6 days (reference value: 8.2 +/- 0.4 days); assay type: functional; in short: as §3
[18] = test system: Mus musculus; experiment: Toxicity in CD-1 mouse allografted with mouse EAC cells assessed as change in body weight at 40 mg/kg administered qd for 6 days (reference value: 26.8%); assay type: organism-based, Ehrlich; set-up: dose 40 mg/kg; settings: in vivo, 144 h; in short: as §1
[19] = test system: Mus musculus; experiment: Effect on DNA synthesis in tumor of CD-1 mouse allografted with mouse S180A cells assessed as [3H]-thymidine incorporation at 40 mg/kg, ip pretreated for 1 hr followed by radiotracer-addition measured after 1 hr relative to control; assay type: functional; settings: route intraperitoneal; in short: as §4
[20] = test system: Mus musculus; experiment: Toxicity in CD-1 mouse allografted with mouse S180A cells assessed as change in body weight at 60 mg/kg administered qd for 6 days (reference value: 23.2%); assay type: organism-based; set-up: dose 60 mg/kg; settings: in vivo, 144 h
[21] = test system: Mus musculus; experiment: Effect on RNA synthesis in tumor of CD-1 mouse allografted with mouse S180A cells assessed as [3H]-uridine incorporation at 10 mg/kg, ip pretreated for 1 hr followed by radiotracer-addition measured after 1 hr relative to control; assay type: functional; settings: route intraperitoneal; in short: as §4
[22] = test system: Mus musculus; experiment: Effect on DNA synthesis in tumor of CD-1 mouse allografted with mouse S180A cells assessed as [3H]-thymidine incorporation at 20 mg/kg, ip pretreated for 1 hr followed by radiotracer-addition measured after 1 hr relative to control; assay type: functional; settings: route intraperitoneal; in short: as §4
[23] = Antineoplastic activity against mouse S180A cells allografted in CD-1 mouse assessed as average survival at 40 mg/kg administered qd for 6 days (reference value: 12.9 +/- 1.2 days); assay type: functional; in short: as §3
[24] = Antineoplastic activity against 1-formylisoquinoline thiosemicarbazone-resistant mouse S180A cells allografted in CD-1 mouse assessed as average survival at 40 mg/kg administered qd for 6 days (reference value: 14.4 +/- 0.9 days); assay type: functional; in short: as §3
[25] = Antineoplastic activity against 1-formylisoquinoline thiosemicarbazone-resistant mouse S180A cells allografted in CD-1 mouse assessed as average survival at 60 mg/kg administered qd for 6 days (reference value: 14.4 +/- 0.9 days); assay type: functional; in short: as §3
[26] = test system: Mus musculus; experiment: Effect on DNA synthesis in tumor of CD-1 mouse allografted with mouse S180A cells assessed as [3H]-thymidine incorporation at 80 mg/kg, ip pretreated for 1 hr followed by radiotracer-addition measured after 1 hr relative to control; assay type: functional; settings: route intraperitoneal; in short: as §4

Cc1ccc(S(=O)(=O)N/N=C/c2cccc[n+]2[O-])cc1
Activity [1]: -5.8% | Activity [2]: 63% | Activity [3]: -1.6% | Activity [4]: 53% | Survival [5]: 47 days | survival at 40 mg/kg [6]: 20% | Survival [7]: 8.6 days | Activity [8]: 73% | Activity [9]: 71% | Survival [10]: 22.2 days | Activity [11]: 95% | survival at 20 mg/kg [12]: 10% | Survival [13]: 24.8 days | Activity [14]: 89% | survival at 60 mg/kg [15]: 20% | Survival [16]: 29.4 days | Survival [17]: 9.2 days | Activity [18]: -3.3% | Activity [19]: 67% | Activity [20]: -8% | Activity [21]: 74% | Activity [22]: 71% | Survival [23]: 36.3 days | Survival [24]: 24.4 days | Survival [25]: 24.4 days | Activity [26]: 59%
